Assay results taken from ChEMBL document CHEMBL4706682, “Development of Novel Mitochondrial Pyruvate Carrier Inhibitors to Treat Hair Loss” (J Med Chem, 2021).
Active and inactive are the calls of the source. Unless noted, the calls are words filed in the database; no cut-off is given here.

Assays:
[1] = tested on: MCF-10A; test: Inhibition of MPC in human MCF-10A cells assessed as increase in cellular lactate production at 10 uM incubated for 24 to 30 hrs; format: cell-based; conditions: time 24-30 hrs
Procedure, shortened: (§1)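 MCF10A cells were seeded in triplicate and treated the next day with analogue or an equal volume of DMSO for 24-30 h. Lactate in the culture medium was measured on a BioProfile Basic Analyzer. It was normalized to cell number and run time to give a rate (nmol lactate per million cells per hour), relative to DMSO. Statistics were one-way ANOVA with Dunnett's post-test against DMSO.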

[2] = tested on: Mus musculus; test: Stimulation of hair growth in C57BL/6J mouse shaved at postnatal day 50 during telogen-phase of hair cycle at 20 uM dosed topically to shaved back skin every other day for 2 weeks; format: functional, organism-based
Procedure, shortened: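 Wild-type C57BL/6J mice were shaved at postnatal day 50. They were treated topically every other day with about 300 µl of compound at 20 µM, suspended in Transderma Plo Ultramax gel, for up to 3 weeks; vehicle served as control. Pigmentation and hair growth (anagen entry) were photographed weekly. Mice were housed under defined pathogen-free conditions.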

[3] = tested on: MCF-10A; test: Toxicity in human MCF-10A cells assessed as reduction in cell viability incubated for 24 to 30 hrs; format: cell-based; conditions: time 24-30 hrs
[4] = (§2) Inhibition of MPC in human MCF-10A cells assessed as reduction in oxygen consumption rate using pyruvate and malate and ADP; format: cell-based
Procedure, shortened: (§3)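 A Seahorse XF Analyzer measured the respiration of permeabilized MCF10A cells, with 5 mM pyruvate and 0.5 mM malate as substrates plus ADP (state 3). Cells received half-log doses from 3 nM to 10 µM. OCR (fmol O2 per cell per min) was measured in duplicate and normalized to cell number. IC50 was fitted from the dose-response.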

[5] = tested on: MCF-10A; test: as §2; format: cell-based; procedure, shortened: as §3
[6] = tested on: MCF-10A; test: Inhibition of MPC in human MCF-10A cells assessed as increase in cellular lactate production incubated for 24 to 30 hrs; format: cell-based; conditions: time 24-30 hrs; procedure, shortened: as §1

Row | Compound | inhibition [1] | other results
1 | COC(=O)/C(C#N)=C/c1cn(Cc2cc(C(F)(F)F)cc(C(F)(F)F)c2)c2ccccc12 | inactive | 
2 | N#C/C(=C\c1cn(Cc2cc(C(F)(F)F)cc(C(F)(F)F)c2)c2cccc(Br)c12)C(=O)O | Active | Activity [2]: Active
3 | CCOC(=O)/C(C#N)=C/c1cn(Cc2cc(C(F)(F)F)cc(C(F)(F)F)c2)c2cccc(Br)c12 | Active | 
4 | COc1ccc(-n2cc(/C=C(\C#N)C(=O)O)c3ccccc32)cc1 | Active | 
5 | N#C/C(=C\c1cn(Cc2cc(C(F)(F)F)cc(C(F)(F)F)c2)c2ccccc12)C(=O)N1CCOCC1 | Active | Activity [3]: Toxic
6 | CCOC(=O)/C(C#N)=C/c1cn(Cc2cc(F)cc(F)c2)c2ccccc12 | Active | 
7 | CCOC(=O)/C(C#N)=C/c1cn(Cc2ccc(F)c(F)c2)c2ccccc12 | Active | 
8 | N#C/C(=C\c1ccc(F)c(F)c1)C(=O)O | inactive | 
9 | N#C/C(=C\c1ccccc1)C(=O)O | inactive | 
10 | N#C/C(=C\c1cc(C(F)(F)F)cc(C(F)(F)F)c1)C(=O)O | inactive | 
11 | N#C/C(=C\c1cn(Cc2cc(F)cc(F)c2)c2ccc(F)cc12)C(=O)O | Active | 
12 | N#C/C(=C\c1cn(Cc2cc(C(F)(F)F)cc(C(F)(F)F)c2)c2nccc(Cl)c12)C(=O)O | Active | 
13 | N#C/C(=C\c1cn(Cc2cc(C(F)(F)F)cc(C(F)(F)F)c2)c2cccnc12)C(=O)O | Active | 
14 | N#C/C(=C\c1cn(Cc2cc(C(F)(F)F)cc(C(F)(F)F)c2)c2ccccc12)C(=O)O | Active | IC50 [4]: 16.6 nM; Activity [2]: Active
15 | N#C/C(=C\c1cn(Cc2cc(F)cc(F)c2)c2cc(F)ccc12)C(=O)O | Active | 
16 | CCOC(=O)/C(C#N)=C/c1c[nH]c2ccccc12 | inactive | 
17 | N#C/C(=C\c1cn(Cc2cc(C(F)(F)F)cc(C(F)(F)F)c2)c2cc(OCc3ccccc3)ccc12)C(=O)O | inactive | 
18 | N#C/C(=C\c1cn(Cc2cc(C(F)(F)F)cc(C(F)(F)F)c2)c2c(Cl)cccc12)C(=O)O | inactive | 
19 | N#C/C(=C\c1cn(Cc2cc(C(F)(F)F)cc(C(F)(F)F)c2)c2nccc(Br)c12)C(=O)O | Active | 
20 | CCOC(=O)/C(C#N)=C/c1cn(C(=O)Cc2cc(C(F)(F)F)cc(C(F)(F)F)c2)c2ccccc12 | inactive | 
21 | N#C/C(=C\c1cn(Cc2ccc(F)cc2)c2ccccc12)C(=O)O | Active | 
22 | N#C/C(=C\c1cn(Cc2cc(C(F)(F)F)cc(C(F)(F)F)c2)c2c(F)cccc12)C(=O)O | Active | 

Row | Compound | inhibition [1] | other results
23 | CCOP(=O)(OCC)/C(C#N)=C/c1cn(Cc2cc(C(F)(F)F)cc(C(F)(F)F)c2)c2ccccc12 | Active | 
24 | CCOC(=O)/C(C#N)=C/c1cn(Cc2cc(C(F)(F)F)cc(C(F)(F)F)c2)c2ccccc12 | Active | 
25 | CC(C)(C)OC(=O)/C(C#N)=C/c1cn(Cc2cc(C(F)(F)F)cc(C(F)(F)F)c2)c2ccccc12 | inactive | 
26 | N#C/C(=C\c1c[nH]c2ccccc12)C(=O)O | inactive | 
27 | CCOC(=O)/C(C#N)=C/c1cn(Cc2cc(C(F)(F)F)cc(C(F)(F)F)c2)c2cccc(F)c12 | Active | 
28 | N#C/C(=C\c1ccc(C(F)(F)F)cc1)C(=O)O | inactive | 
29 | N#C/C(=C\c1cn(Cc2cc(C(F)(F)F)cc(C(F)(F)F)c2)c2cccc(OCc3ccccc3)c12)C(=O)O | inactive | 
30 | CCOC(=O)C(=Cc1cn(-c2ccccc2)c2ccccc12)C(=O)O (mixture of isomers) | inactive | 
31 | N#C/C(=C\c1ccc(F)cc1)C(=O)O | inactive | 
32 | N#C/C(=C\c1ccccc1F)C(=O)O | inactive | 
33 | N#C/C(=C\c1ccc(O)cc1)C(=O)O | inactive | 
34 | N#CC(C#N)=Cc1cn(-c2ccccc2)c2ccccc12 | inactive | 
35 | N#C/C(=C\c1cn(-c2ccccc2)c2cccc(Cl)c12)C(=O)O |  | Activity [2]: Active
36 | N#C/C(=C\c1ccc(F)cc1F)C(=O)O | inactive | 
37 | CCOC(=O)/C(C#N)=C/c1cn(-c2ccccc2OC)c2ccccc12 | Active | 
38 | N#C/C(=C\c1cn(Cc2cc(C(F)(F)F)cc(C(F)(F)F)c2)c2ncccc12)C(=O)O | Active | IC50 [4]: 42.8 nM; inhibition [5]: Active
39 | N#C/C(=C\c1cn(Cc2ccc(F)c(F)c2)c2cc(F)ccc12)C(=O)O | Active | 
40 | N#C/C(=C\c1cn(Cc2ccccc2)c2ccccc12)C(=O)O | Active | 
41 | CCOP(=O)(OCC)/C(C#N)=C/c1cn(Cc2cc(C(F)(F)F)cc(C(F)(F)F)c2)c2ncccc12 | Active | 
42 | N#C/C(=C\c1cn(Cc2cc(F)cc(F)c2)c2ccccc12)C(=O)O | Active | 
43 | N#C/C(=C\c1ccc(F)c(C(F)(F)F)c1)C(=O)O | inactive | 
44 | COc1cccc2c1c(/C=C(\C#N)C(=O)O)cn2Cc1cc(C(F)(F)F)cc(C(F)(F)F)c1 | Active | 

Row | Compound | inhibition [1] | other results
45 | CCOC(=O)/C(C#N)=C/c1cn(-c2ccccc2)c2ccccc12 | inactive | 
46 | N#C/C(=C\c1cn(Cc2ccc(F)c(F)c2)c2ccccc12)C(=O)O | Active | 
47 | CCOC(=O)/C(C#N)=C/c1cn(Cc2ccc(F)cc2)c2ccccc12 | Active | 
48 | N#C/C(=C\c1cn(Cc2cc(C(F)(F)F)cc(C(F)(F)F)c2)c2c(OCc3ccccc3)cccc12)C(=O)O | Active | 
49 | N#C/C(=C\c1cn(-c2ccccc2)c2ccccc12)C(=O)O | Active | inhibition [6]: Dose-dependent effect
50 | N#C/C(=C\c1cn(Cc2cc(C(F)(F)F)cc(C(F)(F)F)c2)c2cccc(Cl)c12)C(=O)O | Active | Activity [2]: Active
51 | Cc1ccc(/C=C(\C#N)C(=O)O)cc1F | inactive | 
52 | N#C/C(=C\c1cn(Cc2cc(C(F)(F)F)cc(C(F)(F)F)c2)c2cccc(C(=O)O)c12)C(=O)O | inactive | 
53 | N#C/C(=C\c1cn(Cc2cc(C(F)(F)F)cc(C(F)(F)F)c2)c2cnccc12)C(=O)O | Active | 
54 | N#C/C(=C\c1cn(Cc2cc(C(F)(F)F)cc(C(F)(F)F)c2)c2ccccc12)P(=O)(O)O | inactive | 
55 | CCOC(=O)/C(C#N)=C/c1cn(-c2ccc(OC)cc2)c2ccccc12 | Active | 
56 | CCOC(=O)/C(C#N)=C/c1cn(Cc2cc(C(F)(F)F)cc(C(F)(F)F)c2)c2ncccc12 | Active | 
57 | N#C/C(=C\c1cccc(C(F)(F)F)c1Cl)C(=O)O | inactive | 
58 | CCOC(=O)/C(C#N)=C/c1cn(Cc2ccccc2)c2ccccc12 | Active | 
59 | N#C/C(=C\c1cn(Cc2cc(C(F)(F)F)cc(C(F)(F)F)c2)c2ccccc12)C(N)=O | Active | Activity [3]: Toxic
60 | N#C/C(=C\c1cn(Cc2cc(C(F)(F)F)cc(C(F)(F)F)c2)c2cccc(F)c12)C(=O)O | Active | Activity [2]: Active
61 | COc1ccccc1-n1cc(/C=C(\C#N)C(=O)O)c2ccccc21 | Active | 
62 | N#C/C(=C\c1cn(Cc2cc(C(F)(F)F)cc(C(F)(F)F)c2)c2cc(Cl)ccc12)C(=O)O | inactive | 
63 | N#C/C(=C\c1cn(Cc2ccc(F)c(F)c2)c2ccc(F)cc12)C(=O)O | Active | 
64 | N#C/C(=C\c1cn(Cc2cc(C(F)(F)F)cc(C(F)(F)F)c2)c2cccc(C#N)c12)C(=O)O | Active | 
65 | N#C/C(=C\c1cn(Cc2cc(C(F)(F)F)cc(C(F)(F)F)c2)c2ccc(Cl)cc12)C(=O)O | inactive | 
66 | N#CC(Cc1cn(-c2ccccc2)c2ccccc12)C(=O)O (stereo unspecified) | inactive | 
